Experiment [1] concerns Candida albicans. The experiment is described as follows: Synergistic antifungal activity against azole-resistant Candida albicans assessed as potentiation of ITC antifungal activity by measuring ITC incubated for 48 hrs in presence of fluconazole by checkerboard microdilution assay. It counts as functional.
Experiment [2] relates to Candida albicans. Put plainly: Induction of morphological changes in Candida albicans assessed as reduction in morphological conversion from yeast to hypha forms at 32 ug/ml incubated for 3 hrs by inverse fluorescence microscopy. It is filed as functional, organism-based. As to conditions: dose 32.0 µg/ml. In outline:
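Exponential-phase C. albicans were suspended in Spider medium ([…], 2% NaHCO₃, […]) at 2 × 10⁶ cells/mL. Drugs were added alone or combined, with DMSO as control. After 3 h at 37 °C, cells were imaged by inverted fluorescence microscopy. Three independent experiments were run.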

For experiment [3], the target named is T1, Protein deacetylase HDAC6 (Homo sapiens, UniProt Q9UBN7).
T1 sequence (Q9UBN7 whole entry): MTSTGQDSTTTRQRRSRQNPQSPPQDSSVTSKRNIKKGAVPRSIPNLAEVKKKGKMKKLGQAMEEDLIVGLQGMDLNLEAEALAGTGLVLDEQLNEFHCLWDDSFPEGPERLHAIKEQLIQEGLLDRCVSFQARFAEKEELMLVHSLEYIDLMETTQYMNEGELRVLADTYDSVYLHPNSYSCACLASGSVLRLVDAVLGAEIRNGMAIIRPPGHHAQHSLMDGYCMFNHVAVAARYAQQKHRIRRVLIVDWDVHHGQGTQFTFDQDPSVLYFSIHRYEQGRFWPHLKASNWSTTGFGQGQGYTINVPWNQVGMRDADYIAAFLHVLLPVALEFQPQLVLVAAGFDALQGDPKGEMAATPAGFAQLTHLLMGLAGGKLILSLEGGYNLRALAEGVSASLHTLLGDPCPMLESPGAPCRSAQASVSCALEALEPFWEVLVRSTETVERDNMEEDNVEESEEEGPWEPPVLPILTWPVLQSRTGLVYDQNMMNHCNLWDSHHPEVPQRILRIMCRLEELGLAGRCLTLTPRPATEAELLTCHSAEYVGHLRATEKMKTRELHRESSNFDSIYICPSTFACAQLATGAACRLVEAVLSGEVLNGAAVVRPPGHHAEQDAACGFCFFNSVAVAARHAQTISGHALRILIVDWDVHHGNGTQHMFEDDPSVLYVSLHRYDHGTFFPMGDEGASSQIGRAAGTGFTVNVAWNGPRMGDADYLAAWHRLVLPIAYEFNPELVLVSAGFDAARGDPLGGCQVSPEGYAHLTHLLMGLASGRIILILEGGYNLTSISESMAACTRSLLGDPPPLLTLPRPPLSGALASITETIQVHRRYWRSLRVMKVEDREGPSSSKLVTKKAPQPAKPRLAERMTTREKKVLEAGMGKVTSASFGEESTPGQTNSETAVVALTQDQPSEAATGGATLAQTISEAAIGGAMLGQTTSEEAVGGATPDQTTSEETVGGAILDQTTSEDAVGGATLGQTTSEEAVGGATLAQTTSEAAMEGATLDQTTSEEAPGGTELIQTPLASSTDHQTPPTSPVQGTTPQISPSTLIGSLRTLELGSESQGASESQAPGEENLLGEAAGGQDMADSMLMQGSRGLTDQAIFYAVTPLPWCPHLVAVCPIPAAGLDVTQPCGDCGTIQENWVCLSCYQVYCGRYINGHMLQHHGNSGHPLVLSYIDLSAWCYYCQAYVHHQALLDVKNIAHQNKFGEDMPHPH
The experiment is described as follows: Inhibition of human HDAC6 pre-incubated for 5 mins before substrate addition and measured after 30 mins by fluorescence based assay.

In another experiment the test system is Nakaseomyces glabratus. Put plainly: Synergistic antifungal activity against Candida glabrata assessed as potentiation of ITC antifungal activity by measuring ITC incubated for 48 hrs in presence of fluconazole by checkerboard microdilution assay. It counts as functional, organism-based.
The subject of experiment [4] is Candida albicans. The experiment is described as follows: Synergistic antifungal activity against Candida albicans 9884 assessed as fluconazole MIC incubated for 48 hrs in presence of fluconazole by microdilution assay (reference value: fluconazole alone MIC = >[…] ug/ml). It is filed as functional.
The subject of the next experiment is Candida tropicalis. The experiment is described as follows: Synergistic antifungal activity against Candida tropicalis assessed as potentiation of VRC antifungal activity by measuring VRC incubated for 48 hrs in presence of fluconazole by checkerboard microdilution assay. It counts as functional, organism-based.
The subject of another experiment is [Candida] auris. Put plainly: Synergistic antifungal activity against Candida auris assessed as potentiation of ITC antifungal activity by measuring ITC incubated for 48 hrs in presence of fluconazole by checkerboard microdilution assay. It is filed as functional, organism-based. The settings on record: Candidozyma auris.
In a further experiment the test system is Cryptococcus neoformans. The experiment is described as follows: Synergistic antifungal activity against Cryptococcus neoformans assessed as potentiation of VRC antifungal activity by measuring VRC incubated for 48 hrs in presence of fluconazole by checkerboard microdilution assay. It is filed as functional, organism-based.
Experiment [5] concerns Candida albicans. Put plainly: Down regulation of CDR1 mRNA expression in Candida albicans 0304103 at 32 ug/ml incubated for 24 hrs in presence of 32 ug/ml fluconazole by RT-PCR analysis. It is filed as functional. As to conditions: dose 32.0 µg/ml. In outline:
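C. albicans 0304103 (initial 1 × 10⁶ cells/mL) treated with DMSO, fluconazole 32 μg/mL, compound 32 μg/mL, or both in YEPD medium, 35 °C for 24 h. Total RNA extracted, reverse transcribed, real-time PCR for 40 cycles; fold change by 2^−ΔΔCt with ACT1 as internal control.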

Experiment [6] deals with Pichia kudriavzevii. The experiment is described as follows: Synergistic antifungal activity against Candida krusei 10153 incubated for 48 hrs in presence of fluconazole by microdilution assay. It counts as functional. In outline:
(§1)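 Checkerboard broth microdilution per CLSI M27-A3 (modified), clinical Candida isolates. Exponential cells in RPMI 1640 (MOPS-buffered) at 10³ cells/mL; fluconazole 0.25–64 μg/mL crossed with test compound 2–64 μg/mL (final). 48 h at 35 °C; OD630 read with background subtracted. MIC80 = 80% growth inhibition; FICI ≤0.5 synergy, >4 antagonism.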

The next experiment addresses Histone deacetylase 1 (Homo sapiens, UniProt Q13547). The experiment is described as follows: Inhibition of human HDAC1 pre-incubated for 5 mins before substrate addition and measured after 30 mins by fluorescence based assay.
Experiment [7] concerns Pichia kudriavzevii. Put plainly: Synergistic antifungal activity against Candida krusei 10153 assessed as fluconazole MIC incubated for 48 hrs in presence of fluconazole by microdilution assay (reference value: fluconazole alone MIC = […] ug/ml). It counts as functional.
In experiment [8] the test system is Candida albicans. Put plainly: Synergistic antifungal activity against Candida albicans 0304103 assessed as potentiation of fluconazole antifungal activity by measuring FICI incubated for 48 hrs in presence of fluconazole by checkerboard microdilution assay. It counts as functional. In outline:
as §1

Experiment [9] has as its system Candida albicans. The experiment is described as follows: Synergistic antifungal activity against Candida albicans 9884 assessed as potentiation of fluconazole antifungal activity by measuring FICI incubated for 48 hrs in presence of fluconazole by checkerboard microdilution assay. It counts as functional. In outline: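 Checkerboard broth microdilution per CLSI M27-A3 (modified), clinical Candida isolates. 48 h at 35 °C; OD630 read with background subtracted. MIC80 = 80% growth inhibition; FICI ≤0.5 synergy, >4 antagonism.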

The structures appear in SMILES notation. Active and inactive are the calls of the source. The rule behind the calls is not given here.

Chain of Histone deacetylase 1 (Q13547 whole entry): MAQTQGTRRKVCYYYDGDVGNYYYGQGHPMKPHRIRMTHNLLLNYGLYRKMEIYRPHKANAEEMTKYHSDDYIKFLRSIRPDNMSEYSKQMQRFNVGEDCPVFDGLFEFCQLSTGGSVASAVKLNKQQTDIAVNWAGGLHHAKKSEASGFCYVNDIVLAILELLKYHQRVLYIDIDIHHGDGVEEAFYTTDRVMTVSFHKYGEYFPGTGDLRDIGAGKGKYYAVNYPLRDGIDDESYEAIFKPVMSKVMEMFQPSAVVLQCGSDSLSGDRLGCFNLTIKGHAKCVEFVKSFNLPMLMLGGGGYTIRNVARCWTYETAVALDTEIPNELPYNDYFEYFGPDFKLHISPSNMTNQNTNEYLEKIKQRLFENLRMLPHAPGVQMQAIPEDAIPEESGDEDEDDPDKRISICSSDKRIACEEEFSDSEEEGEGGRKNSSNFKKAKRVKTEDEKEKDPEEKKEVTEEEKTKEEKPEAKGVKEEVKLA

For the molecule `O=C(Cc1ccc(OCCCn2c3c(c4cccc(Cl)c42)CCNC3)cc1)NO`, the “fractional inhibitory concentration index (FICI)” value is recorded as 0.035 with Candida albicans [1], 0.035 in the experiment with Candida albicans [8] and 0.039 in the experiment with Candida albicans [9]. For the same molecule, the result in the experiment with Candida albicans [2] and in the experiment with Cryptococcus neoformans was inactive. Further, the values for the IC50 (in experiment [3]; at Histone deacetylase 1) were 0.459 µM and 2.23 µM, respectively. The result (with Nakaseomyces glabratus; in the experiment on Candida tropicalis; in experiment [Candida] auris; in the experiment with Candida albicans [5]) was Active. Besides, the MIC80 in the experiment with Candida albicans [4] came to 0.5 µg/mL; in the experiment with Pichia kudriavzevii [6], 8 µg/mL; in the experiment with Pichia kudriavzevii [7], 8 µg/mL.

Values taken from ChEMBL document CHEMBL4706641, “Novel Carboline Fungal Histone Deacetylase (HDAC) Inhibitors for Combinational Treatment of Azole-Resistant Candidiasis” (J Med Chem, 2021).
